Like-named read-outs stand apart in the source and are kept apart here.
Experiments:
[1] = format: in vivo, human; details: for Tlag / Tmax: median (range)
[2] = cited from earlier work
[3] = same dosing regimen, ref unpublished data; cited from earlier work
[4] = Study A: safety/tolerability; format: in vivo, human
How it was run: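 Healthy adults; open-label, two-period, single-sequence design. Period 1: single oral 4 mg test compound on day 1. Period 2: azole CYP2C9 inhibitor 200 mg twice on day 1, then 200 mg once daily days 2–19, with 4 mg test compound on day 3. Washout 14–21 days. Safety covered all AEs and SAEs, physical exams, vital signs, ECG and lab tests, in everyone given at least one dose.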

[5] = Study B: safety/tolerability; format: in vivo, human
How it was run: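 Healthy subjects genotyped for CYP2C9. Part 1: single oral 0.25 mg test compound to *1/*1 (n = 12), *2/*3 (n = 6) and *3/*3 (n = 6), then 42-day washout. Part 2: poor metabolisers only, 0.25 mg on days 1–2 and 0.5 mg on day 3. Safety covered all AEs and SAEs, cardiac monitoring, haematology, blood chemistry and urinalysis, in all dosed subjects.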

[6] = cited from earlier work; remark: listed apart in the source
[7] = tested on: CYP2C9; details: cited from earlier work
[8] = tested on: CYP3A4; details: cited from earlier work
[9] = format: in vivo, human; details: for T½ / Tlag / AUC(0-t) / AUC(0-inf) / Cmax / Tmax / half-life / Vd/F: Study B part 1, siponimod 0.25 mg single dose; for AUC / AUC(0-t) / AUC(0-inf) / Cmax / Tmax / half-life / Vd/F: human, plasma, oral, 0.25 mg; for AUC: AUC24, Study B part 1, siponimod 0.25 mg single dose; for AUC(0-t): AUClast; for half-life: T½; for Vd/F: VZ/F
[10] = cited from earlier work; remark: listed apart in the source
[11] = format: in vivo, human
[12] = single-ascending dose 0.1–75 mg
[13] = CYP2C9*1/*1, geometric mean (CV%)
[14] = CYP2C9*2/*3, geometric mean (CV%)
[15] = CYP2C9*3/*3, geometric mean (CV%)

With `CCc1cc(/C(C)=N/OCc2ccc(C3CCCCC3)c(C(F)(F)F)c2)ccc1CN1CC(C(=O)O)C1` [Siponimod] the “Increase in Cmax in the presence of fluconazole” value ([1]; Study A) was 10%, the Tlag ([1]; Study A, siponimod 4 mg + steady-state fluconazole) was 0 (0–0) h and the CL/F ([1]; Study A, siponimod 4 mg alone, geometric mean (CV%)) was 3.6 L/h. For the same molecule, the Tlag ([1]; Study A, siponimod 4 mg alone) was 0.25 (0–0.5) h, the Tmax ([1]; Study A, siponimod 4 mg alone) was 4.0 (2.0–8.1) h and the AUC(0-inf) ([1]; human, plasma, oral, 4 mg) was 1120 ng·h/mL. For the same molecule, the Cmax ([1]; human, plasma, oral, 4 mg) was 31.2 ng/mL, the Vd/F ([1]; human, plasma, oral, 4 mg) was 210 L and the Tmax ([1]; human, plasma, oral, 4 mg, Tmax, Study A, siponimod 4 mg alone) was roughly 4 h. The AUC(0-t) ([1]; human, plasma, po, 4 mg) was 1110 ng·h/mL, the “Single-dose maximum tolerated dose (MTD)” value ([2]; healthy subjects, single-ascending dose range study, ref unpublished data) was 25 mg and the “Earliest time measurable in plasma postdose” value ([2]; single-ascending dose 0.1–75 mg, 98 healthy subjects) was 0.25 h. For the same molecule, the “Time at which Cmax was reached postdose” value [2, 12] was 3 to 8 h, the “Time at which Cmax was reached, minimum–maximum” value [2, 12] was 0.25 to 24 h and the “T½, mean range” value ([2]; single-ascending dose study, ref unpublished data) was 27 to 57 h. The “Tmax observed in historical data” value [3] was 1.35 h, the “Deaths or SAEs” value ([4]; Study A) was “No deaths or SAEs were reported” and the “Subjects who experienced AEs” value ([4]; Study A period 1, siponimod 4 mg alone) was 79%. The “Subjects who experienced AEs” value ([4]; Study A period 2, siponimod + fluconazole) was 73%, the “Deaths or SAEs” value ([5]; Study B) was “No deaths or SAEs were reported” and the “Subjects reporting at least one AE” value ([5]; Study B part 2, 12 subjects) was 25%. The “Headache (most prevalent AE) incidence” value ([5]; Study B, in both parts) was 8.3%, the “Predicted increase in siponimod AUC in the presence of fluconazole” value ([6]; SimCYP simulation) was “two to three” and the “First-pass effect estimated by SimCYP” value ([6]; ref unpublished data) was ~5 % of the administered dose. The “Contribution of CYP2C9 to metabolism (formation of M5)” value [7] was 79.2%, the “Contribution of the CYP2C9 pathway to total metabolic clearance (fm)” value ([7]; determined in vitro) was 79% and the “Contribution of CYP3A4 to metabolism (formation of M5)” value [8] was 18.5%. The T½ [9, 13] was 28.1 (18.5) h, the Tlag ([9]; CYP2C9*1/*1, median (range)) was 0.25 (0.00–0.50) h and the T½ [9, 14] was 50.9 (31.7) h. The Tlag ([9]; CYP2C9*2/*3, median (range)) was 0.25 (0.00–0.50) h, the Tlag ([9]; CYP2C9*3/*3, median (range)) was 0.50 (0.00–0.50) h and the AUC [9, 13] was 31.6 ng·h/mL. It also gave an AUC [9, 14] of 44.7 ng·h/mL, an AUC [9, 15] of 42.7 ng·h/mL and an AUC(0-t) [9, 13] of 68.6 ng·h/mL. It also gave an AUC(0-t) [9, 14] of 140 ng·h/mL, an AUC(0-t) [9, 15] of 266 ng·h/mL and an AUC(0-inf) [9, 13] of 70.5 ng·h/mL. The AUC(0-inf) [9, 14] was 144 ng·h/mL, the AUC(0-inf) [9, 15] was 271 ng·h/mL and the Cmax [9, 14] was 2.45 ng/mL. For the same molecule, the Cmax [9, 15] was 2.35 ng/mL, the Tmax ([9]; CYP2C9*1/*1, median (range)) was 4 h and the Tmax ([9]; CYP2C9*2/*3, median (range)) was 5 h. It also gave a Tmax ([9]; CYP2C9*3/*3, median (range)) of 4 h, a half-life [9, 14] of 51 h and a half-life [9, 15] of 126 h. For the same molecule, the Vd/F [9, 13] was 144 L, the Vd/F [9, 14] was 127 L and the Vd/F [9, 15] was 167 L. For the same molecule, the “Tolerability of multiple doses” value ([10]; doses up to 20 mg daily for 28 days) was “well tolerated”, the “Time to steady-state of plasma siponimod” value ([10]; multiple-ascending dose 0.3–20 mg, 28 days, 48 healthy subjects) was “approximately 6 days” and the “Effective elimination half-life (T½)” value ([10]; multiple-ascending dose 0.3–20 mg, range) was 22 to 38 h. For the same molecule, the “AUC24 on day 3 higher versus the dose titration study data” value ([11]; Study B part 2, CYP2C9*2/*3, comparison with ref 15) was 1.4 fold, the “AUC24 on day 3 higher versus the dose titration study data” value ([11]; Study B part 2, CYP2C9*3/*3, comparison with ref 15) was 1.7 fold and the Tmax ([11]; human, plasma, po, 0.5 mg) was 6 h. It also gave an AUC ([11]; human, plasma, po, 0.5 mg, AUC24, Study B part 2, day 3, CYP2C9*2/*3, mean) of 125 ng·h/mL and an AUC ([11]; human, plasma, po, 0.5 mg, AUC24, Study B part 2, day 3, CYP2C9*3/*3, mean) of 148 ng·h/mL.
